According to ChEMBL document CHEMBL1129682, “(S)-(-)-4-[4-[2-(isochroman-1-yl)ethyl]-piperazin-1-yl] benzenesulfonamide, a selective dopamine D4 antagonist” (J Med Chem, 1996):

Tests used:
Translocator protein [1] = target: Translocator protein (Mus musculus, UniProt P50637); assay: Displacement of [3H]PK11195 binding from peripheral benzodiazepine receptor in MA-10 mouse tumor Leydig cells; type: cell-based
[2] = target: T1, 5-hydroxytryptamine receptor 1A (Rattus norvegicus, UniProt P19327); assay: Binding affinity of [3H]-8-OH-DPAT towards 5-hydroxytryptamine 1A receptor in cloned mammalian receptor expressed in cultured cells or from rat whole brain.; type: cell-based
T1 sequence (P19327 whole entry): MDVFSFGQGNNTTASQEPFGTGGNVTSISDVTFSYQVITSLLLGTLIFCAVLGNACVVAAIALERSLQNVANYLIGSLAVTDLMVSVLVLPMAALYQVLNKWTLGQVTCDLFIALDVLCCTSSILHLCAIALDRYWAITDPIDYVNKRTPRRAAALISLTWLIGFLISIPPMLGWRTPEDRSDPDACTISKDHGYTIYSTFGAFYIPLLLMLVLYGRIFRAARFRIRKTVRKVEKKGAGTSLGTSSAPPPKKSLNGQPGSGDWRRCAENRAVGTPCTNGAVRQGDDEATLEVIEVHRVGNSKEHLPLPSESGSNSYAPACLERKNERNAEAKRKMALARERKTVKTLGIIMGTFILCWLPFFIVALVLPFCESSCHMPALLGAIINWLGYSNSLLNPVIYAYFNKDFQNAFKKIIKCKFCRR
Procedure, shortened: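 Radioligand displacement with [3H]-8-OH-DPAT on membranes from cloned mammalian 5-HT1A receptor expressed in cultured cells.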

[3] = target: Adrenergic receptor alpha-2 (Rattus norvegicus) (UniProt P22086+P19328+P22909); assay: […] against binding of [3H]clonidine to cloned mammalian Alpha-2 adrenergic receptor expressed in cultured cells or from rat whole brain at 1 uM
D(2) dopamine receptor [4] = target: T2, D(2) dopamine receptor (Rattus norvegicus, UniProt P61169); assay: Binding affinity to rat Dopamine receptor D2 expressed in CHO cells was determined using [3H]U-86170 as radioligand
[5] = target: Adrenergic receptor alpha-1 (Rattus norvegicus) (UniProt P15823+P23944+P43140); assay: (§1) […] against binding of [3H]prazosin to cloned mammalian Alpha-1 adrenergic receptor expressed in cultured cells or from rat whole brain […]; type: cell-based
[6] = target: Serotonin 2 (5-HT2) receptor (Rattus norvegicus, UniProt P30994+P08909+P14842); assay: Binding affinity of [3H]ketanserin towards 5-hydroxytryptamine 2 receptor in cloned mammalian receptor expressed in cultured cells or from rat whole brain.; type: cell-based
D(1A) dopamine receptor = D(1A) dopamine receptor (Rattus norvegicus, UniProt P18901); assay: Binding affinity of [3H]SCH-23,390 towards Dopamine receptor D1 in cloned mammalian receptor expressed in cultured cells or from rat whole brain.; type: cell-based
D(3) dopamine receptor = D(3) dopamine receptor (Rattus norvegicus, UniProt P19020); assay: Binding affinity of [3H]spiperone towards Dopamine receptor D3 in cloned mammalian receptor expressed in cultured cells or from rat whole brain.; type: cell-based
Procedure, shortened: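 Radioligand displacement on membranes from cloned mammalian receptors expressed in cultured cells. D1 used [3H]SCH23390 and D3 used [3H]spiperone.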

D(4) dopamine receptor = target: T3, D(4) dopamine receptor (Rattus norvegicus, UniProt P30729); assay: Binding affinity of [3H]spiperone towards Dopamine receptor D4 expressed in cultured cells or from rat whole brain.; type: cell-based
T3 sequence (P30729 whole entry): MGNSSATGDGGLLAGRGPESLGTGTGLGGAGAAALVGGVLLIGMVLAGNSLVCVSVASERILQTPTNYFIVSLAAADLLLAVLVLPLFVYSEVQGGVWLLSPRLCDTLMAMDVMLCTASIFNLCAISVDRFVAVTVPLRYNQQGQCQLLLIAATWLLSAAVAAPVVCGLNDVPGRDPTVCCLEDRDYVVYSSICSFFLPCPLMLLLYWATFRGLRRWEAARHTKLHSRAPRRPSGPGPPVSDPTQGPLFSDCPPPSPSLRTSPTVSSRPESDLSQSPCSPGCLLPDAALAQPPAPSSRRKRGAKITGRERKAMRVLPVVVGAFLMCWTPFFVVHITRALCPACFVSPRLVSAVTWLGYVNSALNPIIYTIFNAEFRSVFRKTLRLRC

[7] = target: T4, Adrenergic receptor alpha-1 (Rattus norvegicus, UniProt P15823+P23944+P43140); assay: as §1; type: cell-based
T4 sequence (P15823 whole entry): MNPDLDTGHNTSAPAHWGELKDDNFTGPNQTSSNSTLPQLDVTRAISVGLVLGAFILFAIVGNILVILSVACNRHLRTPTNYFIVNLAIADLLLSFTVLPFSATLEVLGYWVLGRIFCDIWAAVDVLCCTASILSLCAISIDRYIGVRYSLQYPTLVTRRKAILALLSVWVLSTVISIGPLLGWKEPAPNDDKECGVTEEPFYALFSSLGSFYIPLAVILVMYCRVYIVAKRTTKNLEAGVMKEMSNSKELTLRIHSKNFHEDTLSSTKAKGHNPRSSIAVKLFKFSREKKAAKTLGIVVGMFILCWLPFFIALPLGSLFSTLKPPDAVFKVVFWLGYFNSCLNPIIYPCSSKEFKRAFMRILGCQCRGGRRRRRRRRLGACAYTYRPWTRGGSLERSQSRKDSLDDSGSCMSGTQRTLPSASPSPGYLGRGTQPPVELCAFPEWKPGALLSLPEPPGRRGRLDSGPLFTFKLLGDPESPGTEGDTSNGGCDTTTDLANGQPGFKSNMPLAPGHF
T4 sequence (P23944 whole entry): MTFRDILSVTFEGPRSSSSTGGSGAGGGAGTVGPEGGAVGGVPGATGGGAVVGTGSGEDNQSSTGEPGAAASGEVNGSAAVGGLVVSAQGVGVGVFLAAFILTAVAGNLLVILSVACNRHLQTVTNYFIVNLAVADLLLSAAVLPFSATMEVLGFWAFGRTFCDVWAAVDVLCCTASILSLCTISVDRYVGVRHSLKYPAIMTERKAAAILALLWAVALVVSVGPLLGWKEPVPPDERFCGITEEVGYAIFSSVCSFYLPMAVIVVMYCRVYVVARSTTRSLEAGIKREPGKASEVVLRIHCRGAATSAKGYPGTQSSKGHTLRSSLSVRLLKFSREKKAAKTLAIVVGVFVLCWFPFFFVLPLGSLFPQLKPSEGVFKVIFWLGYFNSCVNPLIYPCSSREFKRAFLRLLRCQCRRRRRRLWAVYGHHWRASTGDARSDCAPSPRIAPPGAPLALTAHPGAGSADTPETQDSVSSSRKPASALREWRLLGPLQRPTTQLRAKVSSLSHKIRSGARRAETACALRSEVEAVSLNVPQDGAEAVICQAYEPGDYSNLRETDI
T4 sequence (P43140 whole entry): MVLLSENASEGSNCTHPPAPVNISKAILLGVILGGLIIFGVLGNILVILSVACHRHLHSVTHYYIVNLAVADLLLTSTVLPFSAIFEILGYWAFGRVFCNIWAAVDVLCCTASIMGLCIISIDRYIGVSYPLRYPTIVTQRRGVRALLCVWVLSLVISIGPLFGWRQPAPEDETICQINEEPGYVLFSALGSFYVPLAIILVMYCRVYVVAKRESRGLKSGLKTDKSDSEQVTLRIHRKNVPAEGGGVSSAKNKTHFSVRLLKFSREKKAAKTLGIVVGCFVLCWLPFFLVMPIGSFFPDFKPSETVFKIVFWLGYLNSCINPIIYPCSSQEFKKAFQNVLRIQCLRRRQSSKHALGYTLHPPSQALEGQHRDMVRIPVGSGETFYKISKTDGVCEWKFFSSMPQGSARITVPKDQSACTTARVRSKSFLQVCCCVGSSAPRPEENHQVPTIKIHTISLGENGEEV

D(2) dopamine receptor [8] = target: T2, D(2) dopamine receptor; assay: Binding affinity of [3H]U-86170 towards Dopamine receptor D2 in cloned mammalian receptor expressed in cultured cells or from rat whole brain; type: cell-based
[9] = target: T5, Adrenergic receptor alpha-2 (Rattus norvegicus, UniProt P22086+P19328+P22909); assay: […] against binding of [3H]clonidine to cloned mammalian Alpha-2 adrenergic receptor expressed in cultured cells or from rat whole brain
T5 sequence (P22086 whole entry): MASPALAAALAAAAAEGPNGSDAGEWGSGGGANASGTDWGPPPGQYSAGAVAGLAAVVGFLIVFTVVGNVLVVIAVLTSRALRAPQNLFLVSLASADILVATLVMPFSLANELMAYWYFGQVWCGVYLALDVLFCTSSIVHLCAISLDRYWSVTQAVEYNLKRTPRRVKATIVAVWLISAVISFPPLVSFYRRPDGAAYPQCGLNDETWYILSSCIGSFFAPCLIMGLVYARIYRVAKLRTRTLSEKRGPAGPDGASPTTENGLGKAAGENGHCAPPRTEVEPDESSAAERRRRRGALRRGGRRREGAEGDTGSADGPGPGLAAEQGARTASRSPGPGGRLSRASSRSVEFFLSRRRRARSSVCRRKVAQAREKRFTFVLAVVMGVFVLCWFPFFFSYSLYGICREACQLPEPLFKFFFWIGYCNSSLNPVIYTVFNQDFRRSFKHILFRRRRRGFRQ
T5 sequence (P19328 whole entry): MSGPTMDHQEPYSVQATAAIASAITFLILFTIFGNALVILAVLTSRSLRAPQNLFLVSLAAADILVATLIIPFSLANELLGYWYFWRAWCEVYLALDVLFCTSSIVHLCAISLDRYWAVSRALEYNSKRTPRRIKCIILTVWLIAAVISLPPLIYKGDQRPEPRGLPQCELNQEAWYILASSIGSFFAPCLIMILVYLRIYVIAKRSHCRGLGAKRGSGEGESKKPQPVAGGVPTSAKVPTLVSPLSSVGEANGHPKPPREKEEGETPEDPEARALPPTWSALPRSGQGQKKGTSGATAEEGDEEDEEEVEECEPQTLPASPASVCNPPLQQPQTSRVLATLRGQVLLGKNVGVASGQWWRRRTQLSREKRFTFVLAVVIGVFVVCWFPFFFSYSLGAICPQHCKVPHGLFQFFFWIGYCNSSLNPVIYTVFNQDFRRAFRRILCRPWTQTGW
T5 sequence (P22909 whole entry): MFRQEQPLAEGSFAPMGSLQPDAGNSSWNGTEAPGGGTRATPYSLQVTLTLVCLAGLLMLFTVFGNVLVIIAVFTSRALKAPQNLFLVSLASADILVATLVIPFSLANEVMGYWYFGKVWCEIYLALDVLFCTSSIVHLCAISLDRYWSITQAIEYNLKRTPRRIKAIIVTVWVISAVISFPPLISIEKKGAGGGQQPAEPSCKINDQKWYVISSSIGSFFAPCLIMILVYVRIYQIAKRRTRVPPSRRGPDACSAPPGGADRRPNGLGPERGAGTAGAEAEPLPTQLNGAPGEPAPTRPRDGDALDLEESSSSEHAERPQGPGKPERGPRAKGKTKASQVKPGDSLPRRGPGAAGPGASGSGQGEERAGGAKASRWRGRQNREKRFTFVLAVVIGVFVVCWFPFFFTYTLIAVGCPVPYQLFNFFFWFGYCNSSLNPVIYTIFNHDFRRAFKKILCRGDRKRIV

Translocator protein [10] = target: Translocator protein (Rattus norvegicus, UniProt P16257); assay: Displacement of [3H]PK11195 binding from peripheral benzodiazepine receptor in C6 rat glioma cell line; type: cell-based
Translocator protein (Rattus norvegicus, UniProt P16257), sequence (P16257 whole entry, looked up): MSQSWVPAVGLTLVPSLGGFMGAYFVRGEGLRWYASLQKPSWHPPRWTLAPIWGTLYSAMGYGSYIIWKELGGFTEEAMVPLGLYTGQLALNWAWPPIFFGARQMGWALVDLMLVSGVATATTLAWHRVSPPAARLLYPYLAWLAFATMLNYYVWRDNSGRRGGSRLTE

D(3) dopamine receptor, sequence (P19020 whole entry): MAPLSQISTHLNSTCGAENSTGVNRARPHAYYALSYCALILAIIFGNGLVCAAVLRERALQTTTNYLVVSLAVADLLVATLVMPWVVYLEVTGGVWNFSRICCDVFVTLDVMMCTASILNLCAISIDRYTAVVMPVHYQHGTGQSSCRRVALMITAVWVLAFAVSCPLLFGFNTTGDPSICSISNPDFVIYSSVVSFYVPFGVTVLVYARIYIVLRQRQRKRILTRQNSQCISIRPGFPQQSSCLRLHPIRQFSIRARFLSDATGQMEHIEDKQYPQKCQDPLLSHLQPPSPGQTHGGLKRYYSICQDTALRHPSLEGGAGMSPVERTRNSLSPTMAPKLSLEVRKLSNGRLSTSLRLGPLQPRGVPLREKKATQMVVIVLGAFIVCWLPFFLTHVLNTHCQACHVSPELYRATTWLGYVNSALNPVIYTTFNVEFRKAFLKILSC
T2 sequence (P61169 whole entry): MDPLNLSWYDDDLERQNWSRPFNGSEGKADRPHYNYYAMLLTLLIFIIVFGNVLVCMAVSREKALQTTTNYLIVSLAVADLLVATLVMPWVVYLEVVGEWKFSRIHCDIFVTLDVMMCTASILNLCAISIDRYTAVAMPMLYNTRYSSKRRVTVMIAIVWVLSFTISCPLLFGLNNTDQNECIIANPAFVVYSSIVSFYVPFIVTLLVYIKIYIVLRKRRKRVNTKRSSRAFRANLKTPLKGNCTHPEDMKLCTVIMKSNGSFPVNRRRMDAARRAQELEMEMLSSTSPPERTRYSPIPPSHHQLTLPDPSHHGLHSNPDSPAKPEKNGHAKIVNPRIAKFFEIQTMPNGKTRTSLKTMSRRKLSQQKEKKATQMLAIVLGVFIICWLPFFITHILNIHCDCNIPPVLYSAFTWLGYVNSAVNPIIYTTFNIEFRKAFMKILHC
D(1A) dopamine receptor, sequence (P18901 whole entry): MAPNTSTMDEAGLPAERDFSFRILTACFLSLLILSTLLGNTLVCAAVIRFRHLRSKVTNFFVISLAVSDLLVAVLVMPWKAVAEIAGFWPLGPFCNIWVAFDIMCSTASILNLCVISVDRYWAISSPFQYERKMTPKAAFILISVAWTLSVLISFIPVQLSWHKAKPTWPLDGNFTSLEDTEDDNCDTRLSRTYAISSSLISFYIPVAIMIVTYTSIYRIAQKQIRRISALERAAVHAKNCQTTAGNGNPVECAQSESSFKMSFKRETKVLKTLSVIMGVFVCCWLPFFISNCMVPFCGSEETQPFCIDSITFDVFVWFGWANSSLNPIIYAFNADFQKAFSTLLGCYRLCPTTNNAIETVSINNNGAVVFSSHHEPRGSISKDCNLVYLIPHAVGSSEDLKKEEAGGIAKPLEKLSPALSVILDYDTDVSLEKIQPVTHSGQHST
Translocator protein (Mus musculus, UniProt P50637), sequence (P50637 whole entry, looked up): as the sequence (P16257 whole entry, looked up) above, with S2P, Q3E, I67V, E77D, V110A, M113L, M149V, T168P counted along it

Row | SMILES | IC50 (Translocator protein [1]) [nM] | Ki [2] [nM] | inhibition [3] [%] | Ki (D(2) dopamine receptor [4]) [nM] | inhibition [5] [%] | Ki [6] [nM] | Ki (D(1A) dopamine receptor) [nM] | Ki (D(3) dopamine receptor) [nM] | Ki (D(4) dopamine receptor) [nM] | Ki [7] [nM] | Ki (D(2) dopamine receptor [8]) [nM] | Ki [9] [nM] | IC50 (Translocator protein [10]) [nM]
1 | CN1C(=O)CN=C(c2ccc(Cl)cc2)c2cc(Cl)ccc21 [RO-54864] | 10 | – | – | – | – | – | – | – | – | – | – | – | –
2 | COc1ccc(N2CCN(CC[C@@H]3OCCc4ccccc43)CC2)cc1 | – | 490 | 9 | 790 | 20 | 28 | > 2400 | 1300 | 2.2 | – | – | – | –
3 | Cc1ccc2c(c1)C(N1CCN(C)CC1)=Nc1cccnc1N2 | – | – | – | – | – | – | – | – | 21 | – | – | – | –
4 | COc1ccc(N2CCN(CCC3OCCc4ccccc43)CC2)cc1 (stereo unspecified) | – | 1100 | – | – | – | 76 | > 2400 | 1200 | 1.4 | 1280 | 1100 | 1800 | –
5 | Fc1ccc(N2CCN(CCC3OCCc4ccccc43)CC2)cc1 (stereo unspecified) | – | 120 | – | – | – | 5.8 | 410 | 240 | 3 | 38 | 160 | 140 | –
6 | COc1cc2c(cc1OC)C(CCN1CCN(c3ccc(F)cc3)CC1)OCC2 (stereo unspecified) | – | 93 | 75 | – | 100 | 2.1 | 26 | – | 24 | – | 400 | – | –
7 | NS(=O)(=O)c1ccc(N2CCN(CC[C@H]3OCCc4ccccc43)CC2)cc1 | – | 2400 | 15 | – | 41 | – | – | 2900 | 100 | – | 5600 | – | –
8 | NS(=O)(=O)c1ccc(N2CCN(CC[C@@H]3OCCc4ccccc43)CC2)cc1 [SONEPIPRAZOLE] | – | > 3700 | – | – | – | > 1800 | – | 5800 | 7.2 | > 4900 | > 4300 | > 2600 | –
9 | COc1ccc(N2CCN(CC[C@H]3OCCc4ccccc43)CC2)cc1 | – | > 1600 | 0 | – | 36 | 30 | > 2400 | 220 | 25 | – | > 1800 | – | –
10 | CCCCCCN(CCCCCC)C(=O)Cc1c(-c2ccc(F)cc2)[nH]c2ccccc12 | 10 | – | – | – | – | – | – | – | – | – | – | – | 10
